# Source: PubChem (Broad Institute)
# In the library only some 1.3% were active in any assay of this set; here they are far more common.
# FN deposition inh: inhibitors of fibronectin matrix deposition, primary screen, AH1F cells, Alexa488-fibronectin fluorescence, plate reader. AH1F fibroblasts, overnight. inhibition, % at 12.6 µM. 0.086% of 350,000 active;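 active = mean inhibition across replicates of 30% or more, regardless of how many single replicates reach that level; inconclusive = mean under 30% yet at least half of replicates reach 30%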;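 note: positive control wells lacked labelled fibronectin entirely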
#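 material = AH1F fibroblast monolayer depositing Alexa488-labelled fibronectin into matrix | amount = 10000 AH1F cells/well | buffer or medium = DMEM plus 2% serum, read in PBS | incubation = 1 h cell adhesion before compound, then overnight fibronectin incubation | detection = fluorescence at 485 nm excitation, 525 nm emission | evaluation = percent inhibition as loss of matrix-bound fibronectin fluorescence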
# AF4-AF9 inh: inhibitors of AF4 peptide binding to AF9, primary screen, biochemical, AlphaScreen, biotin-AF4 peptide, FLAG-AF9, single point; 0.47% of 350,000 active; inhibition, % at 10 µM; Protein AF-9 (Homo sapiens), P42568;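 active = every replicate reaching a set inhibition limit, whatever the replicate mean, cut at about 25% in these data; inconclusive = mean inhibition reaches that limit but some replicates miss it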;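 note: 0% = plate neutral control median and 100% = total signal loss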
# ERp5 block: inhibitors of ERp5-driven insulin aggregation, primary screen, biochemical, turbidity, absorbance 650 nm, single point; Protein disulfide-isomerase A6 (Homo sapiens), Q15084; 90 min; inhibition, % at 9.99 µM; 0.05% of 350,000 active; AID 651711, 2012;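 active = mean replicate inhibition above about 25%, with every replicate also reaching it, limit read from the data, passing the limit was not always enough; inconclusive = only one of those two criteria met; inactive = neither criterion met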
# SIRT5 block: SIRT5 desuccinylase inhibitors, primary screen, biochemical, fluorescence imaging, single point, set 5; Purified SirT5, succinyl-peptide AMC, trypsin-coupled fluorescence; inhibition, % at 15 µM; 1.1% of 330,000 active; in the data active = inhibition above about 15%; inconclusive = no clear call, values can overlap the other calls
# Target sequence (Q9NXA8 whole entry, looked up): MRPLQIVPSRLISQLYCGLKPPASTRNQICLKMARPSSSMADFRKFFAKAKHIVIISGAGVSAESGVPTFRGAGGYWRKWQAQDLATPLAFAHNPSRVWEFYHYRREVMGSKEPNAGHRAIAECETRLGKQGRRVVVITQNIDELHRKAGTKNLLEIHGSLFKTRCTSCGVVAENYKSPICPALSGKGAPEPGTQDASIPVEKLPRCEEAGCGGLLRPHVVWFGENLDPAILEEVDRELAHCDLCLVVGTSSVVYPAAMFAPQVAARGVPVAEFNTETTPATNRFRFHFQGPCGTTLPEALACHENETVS
# PDI inh: inhibitors of human PDI, primary screen, biochemical, turbidity, single point, plate reader; 0.052% of 350,000 active; Protein disulfide-isomerase (Homo sapiens), P07237; AID 588391, 2011; inhibition, % at 10 µM; PDI insulin aggregation turbidity, A650, 90 min;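 active = mean inhibition across replicates of 30% or more, whatever share of single replicates reach that level; inconclusive = mean inhibition below 30% while every single replicate reaches 30%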
# The depositor's hits bear a star; ? = inconclusive; · = not tested or not shown.
SMILES,FN deposition inh,AF4-AF9 inh,ERp5 block,SIRT5 block,PDI inh
O=C(CNC(=O)c1cccc(Br)c1)N/N=C/c1cccnc1,-10,-2,-10,-3,16
O=C(c1cccc(F)c1)N1CCCCN2[C@H](CO)[C@@H](c3ccc(-c4ccc(F)cc4)cc3)[C@H]2C1,·,2,4,-5,·
O=C(CNCc1ccccn1)Nc1cc(C(F)(F)F)ccc1N1CCOCC1,-1,0,4,17*,-6
CN(C)c1ccc(C2Nc3ccccc3C(=O)N2NS(C)(=O)=O)cc1 (stereo unspecified),-1,1,1,31*,-68
O=C(O)CSCC(=O)N(Cc1ccccc1)c1nc(-c2ccccc2)c(-c2ccccc2)s1,-7,4,1,17*,9
Cc1ccc(-n2c(=O)[nH]c3c(oc4ccccc43)c2=O)cc1,31*,-5,2,-3,2
O=C(Cn1nc(-c2ccc(Cl)cc2)ccc1=O)NCC1COCCO1 (stereo unspecified),1,0,1,18*,-2
O=C(O)CCN1CCc2ccccc21,-7,·,·,·,1
CSc1ccc2c(c1)N(CCC1CCCCN1C)c1ccccc1S2 (stereo unspecified),-1,39*,2,-5,3
CC1=CC(C)(C)N(C(=O)c2ccccc2)c2ccc(C)cc21,-10,·,·,·,0
Cc1noc(C)c1S(=O)(=O)Nc1ccc2c(c1)CC(=O)N([C@H](C)CO)C[C@H](C)[C@@H](CN(C)Cc1ccc(C(=O)O)cc1)O2,·,-10,-7,25*,·
CC(=O)c1cccc(NC(=O)CC(C)n2ccnc2)c1 (stereo unspecified),2,-1,0,-2,7
C[C@@H]1CN([C@H](C)CO)C(=O)c2c(c3ccccc3n2C)-c2ccccc2CO[C@@H]1CN(C)C(=O)c1cc(Cl)cc(Cl)c1,-6,3,7,19*,·
COc1ccc(S(=O)(=O)N2CCCCC2C)cc1 (stereo unspecified),2,29*,-3,-5,1
CCOC(=O)N(C)C[C@H]1OCc2ccccc2-c2ccccc2C(=O)N([C@H](C)CO)C[C@@H]1C,3,4,-4,21*,·
C[C@@H]1CN([C@@H](C)CO)C(=O)c2cc(NC(=O)Nc3ccccc3)ccc2O[C@@H]1CN(C)Cc1ccc(Oc2ccccc2)cc1,·,-1,2,17*,·
Cc1ccccc1Nc1c(-c2ccccn2)nc2ccccn12,-3,42*,-2,-2,15
COC(=O)[C@]12C[C@H](CC(=O)NCCc3ccccc3OC)C(=O)N(CCC3=CCCCC3)C1=C[C@H](COCc1ccccc1)O[C@@H]2C,-6,-2,-5,·,·
Cc1ccc(NC(=O)CC2Nc3ccccc3NC2=O)cc1Cl (stereo unspecified),·,·,·,·,-4
O=C(O)c1cc(S(=O)(=O)Nc2ccc3cn[nH]c3c2)ccc1O,8,-8,0,-1,5
CCC/C=N/NC(=O)c1cc(-c2ccccc2)nc2ccccc12,-6,·,·,·,-5
Cc1cc(Cl)ccc1OCc1n[nH]c(=S)n1C1CCCCC1,-3,·,·,·,32*
CCc1c(C)nc(N2CCN(c3ccc(F)cc3)CC2)[nH]c1=O,7,-8,2,0,6
CC(C)(SC(=S)N1CCCCCC1)C(=O)O,1,-1,-6,-7,0
Nc1c(C=C2C=CC(=O)C=C2)c(=O)nc2sc(CC(=O)N3CCCCC3)nn12,-2,-2,6,40*,7
SMILES,FN deposition inh,AF4-AF9 inh,ERp5 block,SIRT5 block,PDI inh
Cc1ccc2cc(/C=C(\C#N)C(N)=O)c(N3CCCCC3)nc2c1,-4,-2,3,-5,0
O=C(O)CC(C(=O)O)N1C(=O)/C(=C/C=C/c2ccco2)SC1=S (stereo unspecified),7,-10,7,30*,4
COc1ccc(CCN2CC(C(=O)N(C)CCn3nc(C)cc3C)CCC2=O)cc1 (stereo unspecified),7,-5,5,0,-8
Cc1ccc(S(=O)(=O)c2ccc(Oc3cccc(C)c3)cc2)cc1,4,·,·,·,32*
Cc1sc2cc3c(c(C(=O)c4ccccc4)[n+]2c1C)-c1cccc2cccc-3c12,-2,25*,2,1,·
C[C@@H]1CN([C@@H](C)CO)C(=O)Cc2cc(NC(=O)Nc3ccccc3)ccc2O[C@H]1CN(C)S(=O)(=O)c1ccc(F)cc1,·,3,4,18*,·
c1coc(CNc2nc(-c3ccncc3)cs2)c1,-22,·,·,·,2
CCOC(=O)C1CCN(C(=O)C2CCC(=O)N(Cc3cccc(C(F)(F)F)c3)C2)CC1 (stereo unspecified),7,-1,2,-6,1
O=C(C1CCN(c2ccc(N3CCOCC3)nn2)CC1)N1CCc2ccccc2C1,·,8,-5,-5,5
CCCCn1c(N)c(N(CCOC)C(=O)c2c(CC)noc2C)c(=O)[nH]c1=O,1,0,6,20*,3
C[C@@H]1CN([C@@H](C)CO)C(=O)c2cccc(NC(=O)C3CCOCC3)c2O[C@H]1CN(C)Cc1ccc(Cl)c(Cl)c1,·,-1,0,-4,·
COc1ccc(Nc2ccc(OC)cc2)cc1,11,81*,·,-5,-5
CC(=O)C1=C(O)CC(C)(C)CC1=NCCc1nc2ccccc2[nH]1,-2,3,2,-3,3
CN1CCC(=NNC(=O)CN(c2cccc(Br)c2)S(C)(=O)=O)CC1,1,-13,-1,-1,-7
CNC(=O)CSc1nc2nn(-c3ccccc3)c(=O)c-2c2n1CCCCC2,·,5,6,-4,-1
CC[C@@]12C(=O)N(c3ccccc3)C(=O)N1[C@H](c1ccc(OC)cc1)[C@@H]1C(=O)N(C(C)(C)C)C(=O)[C@@H]12,2,-8,1,-1,0
CCCCC(=O)Nc1ccc2c(c1)nc(CCNC(=O)c1ccco1)n2C,-1,1,1,23*,2
Nc1ccc(CC(N)c2csc(Nc3cc(Oc4ccccc4)ncn3)n2)cc1 (stereo unspecified),3,25*,-6,0,-2
